{"data": "Published values of several laboratories", "target": "LIM domain kinase 1 (LIMK1, Homo sapiens, UniProt P53667)", "note": "Compare with care: the assays were run in different laboratories."}
{"Structure (SMILES)": "N#CC1(c2ccccn2)CCN(Cc2cc(C(=O)N3CCCC3)c(=O)n3ccccc23)CC1", "test": "cell-free assay, competition with immobilised ligand", "conditions": "1 µM", "remaining binding": "98%"}
{"Structure (SMILES)": "N[C@@H]1CCN(c2nccc(-c3cnn4ncccc34)n2)C1", "test": "binding", "conditions": "1 µM", "remaining binding": "73%"}
{"Structure (SMILES)": "CS(=O)(=O)N1CCCC(NC(=O)[C@H](CCC2CCCCC2)NC(=O)c2ccc(CNC(=O)c3cnc4ccccn34)cc2)C1 (some centres unmarked)", "test": "cell-free assay, competition with immobilised ligand", "conditions": "0.1 µM", "remaining binding": "75%"}
{"Structure (SMILES)": "O=C(c1ccc(Nc2ncc(Cl)c(-c3ccc(Cl)s3)n2)cc1)N1CCC(N2CCCC2)CC1", "test": "binding, competition with immobilised ligand", "conditions": "1 µM", "remaining binding": "40%"}
{"Structure (SMILES)": "O=C(NCC1CCOCC1)c1n[nH]cc1NC(=O)c1c(F)cccc1F", "test": "binding, competition with immobilised ligand", "conditions": "1 µM", "remaining binding": "100%"}
{"Structure (SMILES)": "O=C(NCCCN1CCOCC1)c1ccc(Nc2nccc(-c3cc4ccccc4s3)n2)cc1", "test": "binding, competition with immobilised ligand", "conditions": "1 µM", "remaining binding": "53%"}
{"Structure (SMILES)": "CCN1CCN(Cc2ccc(C(=O)Nc3ccc(C)c(Oc4ccc5c(c4)CC(=O)N5)c3)cc2C(F)(F)F)CC1", "test": "binding, competition with immobilised ligand", "conditions": "1 µM", "remaining binding": "100%"}
{"Structure (SMILES)": "c1cncc(-c2cccc(Nc3nccc(NC4CCCCC4)n3)c2)c1", "test": "binding, competition with immobilised ligand", "conditions": "10 µM", "remaining binding": "56%"}
{"Structure (SMILES)": "CN(CCCC(F)(F)F)c1nccc(-c2cnn3ncccc23)n1", "test": "binding", "conditions": "1 µM", "remaining binding": "86%"}
{"Structure (SMILES)": "COc1cc(-c2cn(C3CCc4c(F)cccc4N(CC(F)(F)F)C3=O)nn2)ccc1-n1cnc(C)c1 (centres unmarked)", "test": "cell-free assay, competition with immobilised ligand", "conditions": "1 µM", "remaining binding": "100%"}
{"Structure (SMILES)": "F[C@@H]1CCN(c2nccc(-c3cnn4ncccc34)n2)C1", "test": "binding", "conditions": "1 µM", "remaining binding": "89%"}
{"Structure (SMILES)": "CCC(=N\\O)/C(C)=C/c1ccc(F)cc1", "test": "cell-free assay, competition with immobilised ligand", "conditions": "1 µM", "remaining binding": "78%"}
{"Structure (SMILES)": "CNC(=O)[C@@H]1CC[C@@H](n2c(-c3ccc4cnccc4c3)nc3ccc(C(=O)NCc4cccc(C(N)=O)c4)cc32)C1", "test": "binding, competition with immobilised ligand", "conditions": "1 µM", "remaining binding": "100%"}
{"Structure (SMILES)": "CN(C)c1nccc(-c2cnc3ncccn23)n1", "test": "binding", "conditions": "1 µM", "remaining binding": "100%"}
{"Structure (SMILES)": "CNCc1ccccc1-c1csc([C@@H](C)Nc2nc(C)nc3cc(OC)c(OC)cc23)c1", "test": "cell-free assay, competition with immobilised ligand", "conditions": "1 µM", "remaining binding": "99%"}
{"Structure (SMILES)": "Cc1cnc(Nc2ccc(C(=O)N3CCC(N4CCCC4)CC3)cc2)nc1-c1cc2ccccc2s1", "test": "binding, competition with immobilised ligand", "conditions": "1 µM", "remaining binding": "55%"}
{"Structure (SMILES)": "C[C@H]1CCN(c2nccc(-c3cnn4ncccc34)n2)C1", "test": "binding", "conditions": "1 µM", "remaining binding": "91%"}
{"Structure (SMILES)": "Cc1cc(NC(=O)c2cccc(S(F)(F)(F)(F)F)c2)cc(-n2ccn3nc(-c4cccnc4)cc23)c1", "test": "cell-free assay, competition with immobilised ligand", "conditions": "1 µM", "remaining binding": "100%"}
{"Structure (SMILES)": "FC(F)(F)Oc1cccc(-c2cnc3ccc(-c4ccncc4)nn23)c1", "test": "cell-free assay, competition with immobilised ligand", "conditions": "5 µM", "remaining binding": "81%"}
{"Structure (SMILES)": "COc1ccnn2ncc(-c3ccnc(N(C)C)n3)c12", "test": "binding", "conditions": "1 µM", "remaining binding": "100%"}
